# Measurements: ChEMBL document CHEMBL2434954, “Novel 6β-acylaminomorphinans with analgesic activity” (Eur J Med Chem, 2013)
# pEC50, pKi: −log10 of the molar value. Calls of active or inactive are those of the source.
# Legend:
# Mus musculus [1] = assay: Analgesic activity in sc dosed CD1 mouse assessed as increase in pain threshold by tail flick method; type: functional
# Method in brief: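 Male CD-1 mice (25-35 g), radiant heat tail-flick. Baseline 2.0-3.0 s, mean of two trials. Cumulative s.c. dosing, tested 30 min after dose, groups n=10, two independent assays. Analgesia defined quantally as doubling or more of baseline latency.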
# [2] = target: T1, Delta-type opioid receptor (Mus musculus, UniProt P32300); assay: Displacement of [125I]-BNtxA from mouse cloned delta opioid receptor expressed in CHO cells after 90 mins; type: cell-based
# T1 sequence (P32300 whole entry): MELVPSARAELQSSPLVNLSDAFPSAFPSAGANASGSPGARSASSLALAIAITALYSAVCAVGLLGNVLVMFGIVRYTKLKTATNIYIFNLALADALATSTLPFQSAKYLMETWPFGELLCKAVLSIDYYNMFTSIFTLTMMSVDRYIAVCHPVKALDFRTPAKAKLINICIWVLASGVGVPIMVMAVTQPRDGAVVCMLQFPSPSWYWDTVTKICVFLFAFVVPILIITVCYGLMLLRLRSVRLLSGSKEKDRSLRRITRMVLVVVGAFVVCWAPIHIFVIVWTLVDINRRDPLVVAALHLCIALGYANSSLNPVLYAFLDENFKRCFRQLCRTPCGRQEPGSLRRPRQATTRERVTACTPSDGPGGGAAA
# Method in brief: (§1)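 CHO membranes stably expressing cloned mouse MOR-1, DOR-1 or KOR-1 (30-40 μg/mL protein), competition against 0.1 nM 125I-BNtxA. Incubation 90 min at 25°C in 50 mM potassium phosphate pH 7.4, with 5 mM MgSO4 for MOR-1 only. Nonspecific binding with 8 μM levallorphan. Ki from IC50. Mean ± SEM, at least three replicates.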
# [3] = target: T2, Kappa-type opioid receptor (Mus musculus, UniProt P33534); assay: Displacement of [125I]-BNtxA from mouse cloned kappa opioid receptor expressed in CHO cells after 90 mins; type: cell-based; method in brief: as §1
# T2 sequence (P33534 whole entry): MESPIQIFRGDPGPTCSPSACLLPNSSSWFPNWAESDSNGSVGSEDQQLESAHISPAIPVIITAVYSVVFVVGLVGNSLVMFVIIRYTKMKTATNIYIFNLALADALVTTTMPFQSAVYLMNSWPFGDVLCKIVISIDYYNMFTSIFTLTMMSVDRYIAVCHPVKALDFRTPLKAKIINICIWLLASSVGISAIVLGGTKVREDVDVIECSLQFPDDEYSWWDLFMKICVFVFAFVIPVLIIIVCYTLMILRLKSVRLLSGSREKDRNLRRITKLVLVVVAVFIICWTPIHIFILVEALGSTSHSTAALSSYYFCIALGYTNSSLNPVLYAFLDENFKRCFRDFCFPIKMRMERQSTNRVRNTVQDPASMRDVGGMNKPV
# Mu-type opioid receptor [4] = target: T3, Mu-type opioid receptor (Mus musculus, UniProt P42866); assay: Displacement of [125I]-BNtxA from mouse cloned mu opioid receptor expressed in CHO cells after 90 mins; type: cell-based; method in brief: as §1
# T3 sequence (P42866 whole entry): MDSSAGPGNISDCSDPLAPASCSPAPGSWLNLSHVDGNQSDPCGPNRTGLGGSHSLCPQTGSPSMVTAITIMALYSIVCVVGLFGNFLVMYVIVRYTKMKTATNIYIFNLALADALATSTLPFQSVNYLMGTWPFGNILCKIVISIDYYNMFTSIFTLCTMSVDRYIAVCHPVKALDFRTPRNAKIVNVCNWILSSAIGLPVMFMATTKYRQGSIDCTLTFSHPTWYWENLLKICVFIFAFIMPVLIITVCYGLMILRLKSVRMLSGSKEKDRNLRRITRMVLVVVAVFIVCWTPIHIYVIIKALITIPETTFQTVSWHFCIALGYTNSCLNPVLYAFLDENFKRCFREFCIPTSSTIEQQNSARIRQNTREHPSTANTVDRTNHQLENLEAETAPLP
# Mus musculus [5] = assay: Toxicity in CD1 mouse assessed as respiratory depression at 24 mg/kg, sc measured after 15 to 35 mins; type: organism-based; parameters: dose 24 mg/kg, route subcutaneous; details: in vivo
# Method in brief: (§2)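 Awake, freely moving adult male CD1 mice, pulse oximeter breath rate after 30 min habituation. 5-s average breath rate every 5 min. Baseline over 25 min before s.c. injection, then recorded from 15 min post-injection for 35 min. Groups n=3, saline control. Values given as percent of baseline.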
# Mus musculus [6] = species on record: Mus musculus; assay: Selectivity ratio of EC50 for mouse cloned delta opioid receptor to EC50 for mouse cloned mu opioid receptor by [35S]GTPgammaS binding assay; type: functional
# Mus musculus [7] = species on record: Mus musculus; assay: Selectivity ratio of EC50 for mouse cloned kappa opioid receptor to EC50 for mouse cloned mu opioid receptor by [35S]GTPgammaS binding assay; type: functional
# [8] = target: Mu-type opioid receptor (Mus musculus) (UniProt P42866); assay: Agonist activity at mouse cloned mu opioid receptor expressed in CHO cells after 60 mins by [35S]GTPgammaS binding assay relative to DAMGO; type: functional, cell-based
# Mu-type opioid receptor (Mus musculus), sequence (P42866 whole entry): as above
# Method in brief: (§3)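 Membranes from transfected cells incubated with agonist 60 min at 30°C in 50 mM Tris-HCl pH 7.4, 3 mM MgCl2, 0.2 mM EGTA, 10 mM NaCl, with 0.05 nM [35S]GTPγS and GDP. Filtration on glass-fibre filters, scintillation counting. Basal binding with GDP and no drug. […] Mean ± SEM, three assays in triplicate.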
# [9] = target: Delta-type opioid receptor (Mus musculus) (UniProt P32300); assay: Agonist activity at mouse cloned delta opioid receptor expressed in CHO cells after 60 mins by [35S]GTPgammaS binding assay relative to DPDPE; type: functional, cell-based; method in brief: as §3
# Delta-type opioid receptor (Mus musculus), sequence (P32300 whole entry): as the sequence (P32300 whole entry) above
# [10] = target: Kappa-type opioid receptor (Mus musculus) (UniProt P33534); assay: Agonist activity at mouse cloned kappa opioid receptor expressed in CHO cells at 100 nM after 60 mins by [35S]GTPgammaS binding assay relative to U50488H; type: functional, cell-based; method in brief: as §3
# Kappa-type opioid receptor (Mus musculus), sequence (P33534 whole entry): as the sequence (P33534 whole entry) above
# [11] = target: T1, Delta-type opioid receptor; assay: Agonist activity at mouse cloned delta opioid receptor expressed in CHO cells after 60 mins by [35S]GTPgammaS binding assay; type: functional, cell-based
# Method in brief: (§4)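 Membranes from transfected cells incubated with agonist 60 min at 30°C in 50 mM Tris-HCl pH 7.4, 3 mM MgCl2, 0.2 mM EGTA, 10 mM NaCl, with 0.05 nM [35S]GTPγS and GDP. Filtration on glass-fibre filters, scintillation counting. Basal binding with GDP and no drug. Mean ± SEM, three assays in triplicate.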
# [12] = target: T2, Kappa-type opioid receptor; assay: Agonist activity at mouse cloned kappa opioid receptor expressed in CHO cells after 60 mins by [35S]GTPgammaS binding assay; type: functional, cell-based; method in brief: as §3
# Mu-type opioid receptor [13] = target: T3, Mu-type opioid receptor; assay: Agonist activity at mouse cloned mu opioid receptor expressed in CHO cells after 60 mins by [35S]GTPgammaS binding assay; type: functional, cell-based; method in brief: as §4
# Mus musculus [14] = assay: Analgesic activity in sc dosed CD1 mouse assessed as increase in pain threshold by tail flick method in presence of kappa opioid receptor antagonist norBNI; type: functional, organism-based
# Method in brief: (§5)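 Tail-flick test in CD1 mice (n=6 per group) given agonist 5 mg/kg s.c. alone or with antagonist s.c.: norBNI 10 mg/kg or β-FNA 40 mg/kg 24 h before, NTI 20 mg/kg 15 min before. Latency read 30 min after agonist. Two independent replications; ANOVA with Bonferroni test (p < 0.05).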
# Mus musculus [15] = assay: Analgesic activity in sc dosed CD1 mouse assessed as increase in pain threshold by tail flick method in presence of delta opioid receptor antagonist […]; type: functional, organism-based; method in brief: as §5
# Mus musculus [16] = assay: Analgesic activity in sc dosed CD1 mouse assessed as increase in pain threshold by tail flick method in presence of mu opioid receptor antagonist beta-FNA; type: functional, organism-based; method in brief: as §5
# Mus musculus [17] = species on record: Mus musculus; assay: Selectivity ratio of Ki for mouse cloned delta opioid receptor to Ki for mouse cloned mu opioid receptor
# Mus musculus [18] = species on record: Mus musculus; assay: Selectivity ratio of Ki for mouse cloned kappa opioid receptor to Ki for mouse cloned mu opioid receptor
# Mus musculus [19] = assay: Toxicity in CD1 mouse assessed as respiratory depression at 20 mg/kg, sc measured after 15 to 35 mins; type: organism-based; parameters: dose 20 mg/kg, route subcutaneous; details: in vivo; method in brief: as §2
Structure (SMILES),ED50 (Mus musculus [1]) [mg/kg],pKi [2],pKi [3],pKi (Mu-type opioid receptor [4]),also measured
CN1CC[C@]23c4c5ccc(O)c4O[C@H]2[C@H](NC(=O)/C=C/c2cccc([N+](=O)[O-])c2)C=C[C@H]3[C@H]1C5,> 10,8.29,9.09,9.92,
COc1ccc2c3c1O[C@H]1[C@H](NC(=O)/C=C/c4cccc([N+](=O)[O-])c4)C=C[C@H]4[C@@H](C2)N(C)CC[C@@]341,> 10,< 7.00,< 7.00,8.43,
COc1ccc2c3c1O[C@H]1[C@H](NC(=O)/C=C/c4ccc(C(F)(F)F)cc4)C=C[C@H]4[C@@H](C2)N(C)CC[C@@]341,> 10,< 7.00,< 7.00,8.26,
CN1CC[C@]23c4c5ccc(O)c4O[C@H]2[C@H](NC(=O)/C=C/c2ccccc2)C=C[C@H]3[C@H]1C5,3.13,7.99,8.54,10.00,Activity (Mus musculus [5]): Non-toxic; Ratio EC50 (Mus musculus [6]): 4; Ratio EC50 (Mus musculus [7]): 25; Efficacy [8]: 95.3%; Efficacy [9]: 102%; Efficacy [10]: 106%; pEC50 [11]: 8.04; pEC50 [12]: 7.44; pEC50 (Mu-type opioid receptor [13]): 8.86; Activity (Mus musculus [14]): Active; Activity (Mus musculus [15]): inactive; Activity (Mus musculus [16]): inactive; Ratio Ki (Mus musculus [17]): 103
COc1ccc(/C=C/C(=O)N[C@@H]2C=C[C@H]3[C@H]4Cc5ccc(OC)c6c5[C@@]3(CCN4C)[C@H]2O6)cc1,> 10,< 7.00,< 7.00,7.60,
COc1ccc2c3c1O[C@H]1[C@H](NC(=O)/C=C/c4ccc(Cl)cc4)C=C[C@H]4[C@@H](C2)N(C)CC[C@@]341,> 10,< 7.00,< 7.00,8.42,
CN1CC[C@]23c4c5ccc(O)c4O[C@H]2[C@H](NC(=O)/C=C/c2ccc(C(F)(F)F)cc2)C=C[C@H]3[C@H]1C5,> 10,7.84,7.98,9.72,Ratio Ki (Mus musculus [18]): 55.4
COc1ccc2c3c1O[C@H]1[C@H](NC(=O)/C=C/c4ccccc4)C=C[C@H]4[C@@H](C2)N(C)CC[C@@]341,> 10,< 7.00,< 7.00,8.33,
CN1CC[C@]23c4c5ccc(O)c4O[C@H]2[C@H](NC(=O)/C=C/c2ccc(Cl)cc2)C=C[C@H]3[C@H]1C5,> 10,8.03,8.71,9.82,
COc1ccc(/C=C/C(=O)N[C@@H]2C=C[C@H]3[C@H]4Cc5ccc(O)c6c5[C@@]3(CCN4C)[C@H]2O6)cc1,> 10,7.82,8.27,9.13,
CN1CC[C@]23c4c5ccc(O)c4O[C@H]2[C@@H](O)C=C[C@H]3[C@H]1C5 [MORPHINE],4.96,,,,Activity (Mus musculus [19]): Toxic
